Laboratory results taken from ChEMBL document CHEMBL1151801, “Synthesis of new indeno[1,2-e]pyrimido[4,5-b][1,4]diazepine-5,11-diones as potential antitumor agents” (2008).
Active and inactive are the calls of the source.

Experiments:
NCI/ADR-RES = test: Antitumor activity against human NCI/ADR-RES cells after 48 hrs by SRB assay; type: functional
How it was run: (§1)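 NCI in vitro human tumor cell line screen. Cells were exposed continuously to compound for 48 h at five concentration levels (100, 10, 1.0, 0.1 and 0.01). Growth was estimated by sulforhodamine B protein staining. GI50 is the concentration giving a 50% reduction in net protein increase relative to control cells over the incubation.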

[1] = Antitumor activity against human […] cells after 48 hrs by SRB assay; type: functional; how it was run: as §1
MDA-MB-231 = test: Antitumor activity against human MDA-MB-231 cells after 48 hrs by SRB assay; type: functional; conditions: MDA-MB-231, 48 h; how it was run: as §1
MCF7 = test: Antitumor activity against human MCF7 cells after 48 hrs by SRB assay; type: functional; conditions: MCF7, 48 h; how it was run: as §1
SNB-75 = test: Antitumor activity against human SNB75 cells after 48 hrs by SRB assay; type: functional; conditions: SNB-75, 48 h; how it was run: as §1
HOP-62 = test: Antitumor activity against human HOP62 cells after 48 hrs by SRB assay; type: functional; conditions: HOP-62, 48 h; for CC50: read-out: LC50 (the source's name); how it was run: as §1
HT-29 = test: Antitumor activity against human HT-29 cells after 48 hrs by SRB assay; type: functional; conditions: HT-29, 48 h; how it was run: as §1
EKVX = test: Antitumor activity against human EKVX cells after 48 hrs by SRB assay; type: functional; conditions: for CC50: read-out: LC50 (the source's name); how it was run: as §1
NCI60 = test: Antitumor activity against human NCI60 cells at 1 uM; type: functional, cell-based
OVCAR-5 = test: Antitumor activity against human OVCAR5 cells after 48 hrs by SRB assay; type: functional; conditions: OVCAR-5, 48 h; how it was run: as §1
UACC-62 = test: Antitumor activity against human UACC62 cells after 48 hrs by SRB assay; type: functional; conditions: UACC-62, 48 h
How it was run: (§2)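 NCI in vitro human tumor cell line screen. Continuous 48 h drug exposure at five concentrations (100, 10, 1.0, 0.1 and 0.01 µM). Cell growth estimated by sulforhodamine B protein staining. GI50 defined as the concentration giving 50% reduction in net protein increase versus control cells over the incubation.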

SK-MEL-28 = test: Antitumor activity against human SK-MEL-28 cells after 48 hrs by SRB assay; type: functional; conditions: SK-MEL-28, 48 h; how it was run: as §1
LOX IMVI = test: Antitumor activity against human LOXIMVI cells after 48 hrs by SRB assay; type: functional; how it was run: as §1
M14 = test: Antitumor activity against human M14 cells after 48 hrs by SRB assay; type: functional; conditions: M14, 48 h; how it was run: as §1
SNB-19 = test: Antitumor activity against human SNB19 cells after 48 hrs by SRB assay; type: functional; conditions: SNB-19, 48 h; how it was run: as §1
Malme-3M = test: Antitumor activity against human MALME-3M cells after 48 hrs by SRB assay; type: functional; how it was run: as §1
TK-10 = test: Antitumor activity against human TK10 cells after 48 hrs by SRB assay; type: functional; conditions: TK-10, 48 h; how it was run: as §2
SK-MEL-5 = test: Antitumor activity against human SK-MEL-5 cells after 48 hrs by SRB assay; type: functional; conditions: SK-MEL-5, 48 h; how it was run: as §1
RXF 393 = test: Antitumor activity against human […] cells after 48 hrs by SRB assay; type: functional; conditions: RXF 393, 48 h; how it was run: as §1
[2] = read-out: LC50 (the source's name)

Compound	GI50 (NCI/ADR-RES) [µM]	LC50 (NCI/ADR-RES) [µM]	GI50 [1] [µM]	LC50 [1] [µM]	GI50 (MDA-MB-231) [µM]	LC50 (lethal concentration, 50% net cell kill) (MDA-MB-231) [µM]	GI50 (MCF7) [µM]	LC50 (concentration causing 50% net cell kill) (MCF7) [µM]	GI50 (SNB-75) [nM]	LC50 (SNB-75) [µM]	GI50 (HOP-62) [µM]	CC50 (HOP-62) [µM]	GI50 (HT-29) [µM]	LC50 (HT-29) [µM]	GI50 (EKVX) [µM]	CC50 (EKVX) [µM]	Activity (NCI60)	further results
CSc1nc2c(c(=O)[nH]1)NC1=C(C(=O)c3ccccc31)C(c1ccccc1)N2 (centres undefined)	4.54	> 100	3.01	> 100	4.09	> 100	2.4	> 100	1270	> 100	5.37	> 100	2.97	> 100	12.8	> 100	Active	
CSc1nc2c(c(=O)[nH]1)NC1=C(C(=O)c3ccccc31)C(c1ccc(F)cc1)N2 (centres undefined)	6.42	> 100	4.2	> 100	12.6	> 100	5.18	> 100	1460	> 100	11.9	95.6	3.36	35.1	18.2	> 100	Active	GI50 (OVCAR-5): 17.7 µM; CC50 (OVCAR-5; [2]): 95.6 µM; GI50 (UACC-62): 3.04 µM; CC50 (UACC-62; [2]): > 100 µM; GI50 (SK-MEL-28): 9.03 µM; CC50 (SK-MEL-28; [2]): > 100 µM; GI50 (LOX IMVI): 8.78 µM; CC50 (LOX IMVI; [2]): 95.2 µM; GI50 (M14): 6.29 µM; CC50 (M14; [2]): > 100 µM; GI50 (SNB-19): 15.9 µM; CC50 (SNB-19; [2]): > 100 µM; GI50 (Malme-3M): 19.6 µM; CC50 (Malme-3M; [2]): > 100 µM; GI50 (TK-10): 12.9 µM; CC50 (TK-10; [2]): > 100 µM; GI50 (SK-MEL-5): 6.13 µM; CC50 (SK-MEL-5; [2]): > 100 µM; GI50 (RXF 393): 14.5 µM; CC50 (RXF 393; [2]): 92.8 µM
